Values joined by “and” are separate entries in the source; they are usually repeats but may differ in a detail not shown here. Equal values may be shown once.
How the values were obtained:
Rattus norvegicus [1] = test: Total liver weight in Normolipidemic rat liver for 5 mg/kg of dose of the compound; type: functional
Method in brief: (§1)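 Normolipidemic rats dosed orally, with vehicle controls. Liver cholesterol and triglyceride are reported as mg/g of liver, and liver weight in g. For the reversibility set, dosing was 5 mg/kg for 5 days, with livers analysed after treatment and again 6 days after treatment withdrawal.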

Rattus norvegicus [2] = test: Total liver weight in Normolipidemic rat liver for 0.5 mg/kg of dose of the compound; type: functional; method in brief: as §1
Canis familiaris [3] = test: Inhibition of plasma total cholesterol in the normolipidemic dogs after day 3 of oral administration of 5 mg/kg/day.; type: functional, Canis lupus familiaris
Method in brief: (§2)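 Normolipidemic dogs dosed once daily for 4 days by oral gavage, compound suspended in cornstarch vehicle. Plasma sampled 24 h after dosing on days 0, 2, 3 and 4, assayed for triglycerides and total cholesterol (mg/dL). Mean percent inhibition versus day-0 level is given for treated dogs; n = 6 per group; significance by one-way ANOVA, p < 0.05.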

Canis familiaris [4] = test: Inhibition of plasma total cholesterol in the normolipidemic dogs after day 3 of oral administration of 1 mg/kg/day.; type: functional, Canis lupus familiaris; method in brief: as §2
Rattus norvegicus [5] = organism: Rattus norvegicus; test: Hepatic triglyceride content in Normolipidemic rat liver after treatment.; type: functional; method in brief: as §1
Rattus norvegicus [6] = organism: Rattus norvegicus; test: Hepatic cholesterol content in Normolipidemic rat liver after washout.; type: functional; method in brief: as §1
Canis familiaris [7] = test: Inhibition of plasma total cholesterol in the normolipidemic dogs after day 0 of oral administration of 1 mg/kg/day.; type: functional, Canis lupus familiaris; method in brief: as §2
Rattus norvegicus [8] = test: Inhibition of plasma triglycerides in normolipidemic rats after 2 hr of 5 mg/kg oral dosing; type: functional
Method in brief: (§3)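 Overnight-fasted normolipidemic rats received a single oral dose in cornstarch vehicle. Blood was drawn at 2, 6 and 24 h post-dose and assayed for triglycerides and total cholesterol, with free access to food after the 6 h sample. Value is mean percent inhibition versus a separate vehicle-treated group, unpaired t test p < 0.05, NS = no significant change, N = 6.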

Rattus norvegicus [9] = test: Inhibition of plasma triglycerides in normolipidemic rats after 24 hr of 50 mg/kg oral dosing; type: functional; method in brief: as §3
Rattus norvegicus [10] = test: Hepatic triglyceride content in Normolipidemic rat liver for 5 mg/kg of dose of the compound; type: functional; method in brief: as §1
Canis familiaris [11] = test: Inhibition of plasma total triglycerides in the normolipidemic dogs after day 2 of oral administration of 1 mg/kg/day.; type: functional, Canis lupus familiaris; method in brief: as §2
Rattus norvegicus [12] = test: Total liver weight in Normolipidemic rat liver for 1 mg/kg of dose of the compound; type: functional; method in brief: as §1
Canis familiaris [13] = test: Inhibition of plasma total cholesterol in the normolipidemic dogs after day 3 of oral administration of 2.5 mg/kg/day.; type: functional, Canis lupus familiaris; method in brief: as §2
[14] = target: T1, Microsomal triglyceride transfer protein large subunit (Homo sapiens, UniProt P55157); test: In vitro inhibitory activity against MTP using MTP transfer assay
T1 sequence (P55157 whole entry): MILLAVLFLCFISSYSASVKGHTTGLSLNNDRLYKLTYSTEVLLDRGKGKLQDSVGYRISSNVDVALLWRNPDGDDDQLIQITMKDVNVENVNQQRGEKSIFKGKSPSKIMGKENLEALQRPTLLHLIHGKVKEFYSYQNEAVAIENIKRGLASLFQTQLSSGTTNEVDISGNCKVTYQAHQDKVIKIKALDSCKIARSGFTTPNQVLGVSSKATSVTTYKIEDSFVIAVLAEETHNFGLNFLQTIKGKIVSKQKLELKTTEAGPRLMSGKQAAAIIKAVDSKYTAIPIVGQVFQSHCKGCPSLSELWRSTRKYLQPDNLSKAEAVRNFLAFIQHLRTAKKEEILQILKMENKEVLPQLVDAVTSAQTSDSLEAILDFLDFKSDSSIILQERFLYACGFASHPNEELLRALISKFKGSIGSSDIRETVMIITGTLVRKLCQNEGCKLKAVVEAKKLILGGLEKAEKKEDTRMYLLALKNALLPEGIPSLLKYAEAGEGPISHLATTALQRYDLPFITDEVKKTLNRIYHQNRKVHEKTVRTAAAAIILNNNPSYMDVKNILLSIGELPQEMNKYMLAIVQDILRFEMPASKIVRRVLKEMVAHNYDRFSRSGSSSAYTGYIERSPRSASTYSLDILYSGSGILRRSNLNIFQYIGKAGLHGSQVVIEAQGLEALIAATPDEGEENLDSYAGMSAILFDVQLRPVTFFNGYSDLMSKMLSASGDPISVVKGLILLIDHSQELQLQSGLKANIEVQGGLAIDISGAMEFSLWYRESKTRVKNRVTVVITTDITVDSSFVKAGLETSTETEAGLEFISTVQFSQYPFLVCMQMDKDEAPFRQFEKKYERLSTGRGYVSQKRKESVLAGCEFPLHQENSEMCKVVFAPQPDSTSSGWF

Canis familiaris [15] = test: Inhibition of plasma total triglycerides in the normolipidemic dogs after day 4 of oral administration of 5 mg/kg/day; type: functional, Canis lupus familiaris
Canis familiaris [16] = test: Inhibition of plasma total triglycerides in the normolipidemic dogs after day 3 of oral administration of 2.5 mg/kg/day.; type: functional, Canis lupus familiaris
Canis familiaris [17] = test: Inhibition of plasma total triglycerides in the normolipidemic dogs after day 0 of oral administration of 1 mg/kg/day.; type: functional, Canis lupus familiaris; method in brief: as §2
Canis familiaris [18] = test: Inhibition of plasma total cholesterol in the normolipidemic dogs after day 2 of oral administration of 5 mg/kg/day.; type: functional, Canis lupus familiaris; method in brief: as §2
Rattus norvegicus [19] = test: Hepatic triglyceride content in Normolipidemic rat liver for 1 mg/kg of dose of the compound; type: functional; method in brief: as §1
Rattus norvegicus [20] = test: Inhibition of plasma triglycerides in normolipidemic rats after 6 hr of 10 mg/kg oral dosing; type: functional; method in brief: as §3
Rattus norvegicus [21] = test: Inhibition of plasma triglycerides in normolipidemic rats after 2 hr of 10 mg/kg oral dosing; type: functional; method in brief: as §3
Rattus norvegicus [22] = test: Inhibition of plasma triglycerides in normolipidemic rats after 6 h of 5 mg/kg oral dosing; type: functional; method in brief: as §3
Canis familiaris [23] = test: Inhibition of plasma total triglycerides in the normolipidemic dogs after day 2 of oral administration of 2.5 mg/kg/day.; type: functional, Canis lupus familiaris; method in brief: as §2
Rattus norvegicus [24] = test: Hepatic triglyceride content in Normolipidemic rat liver for 0.5 mg/kg of dose of the compound; type: functional; method in brief: as §1
Rattus norvegicus [25] = test: Hepatic cholesterol content in Normolipidemic rat liver for 1 mg/kg of dose of the compound; type: functional; method in brief: as §1
Canis familiaris [26] = test: Inhibition of plasma total cholesterol in the normolipidemic dogs after day 0 of oral administration of 2.5 mg/kg/day.; type: functional, Canis lupus familiaris; method in brief: as §2
Rattus norvegicus [27] = test: Inhibition of plasma triglycerides in normolipidemic rats after 2 hr of 50 mg/kg oral dosing; type: functional; method in brief: as §3
Canis familiaris [28] = test: Inhibition of plasma total cholesterol in the normolipidemic dogs after day 4 of oral administration of 2.5 mg/kg/day; type: functional, Canis lupus familiaris; method in brief: as §2
Rattus norvegicus [29] = test: Hepatic cholesterol content in Normolipidemic rat liver for 5 mg/kg of dose of the compound; type: functional; method in brief: as §1
Canis familiaris [30] = test: Inhibition of plasma total cholesterol in the normolipidemic dogs after day 2 of oral administration of 1 mg/kg/day.; type: functional, Canis lupus familiaris; method in brief: as §2
Canis familiaris [31] = test: Inhibition of plasma total triglycerides in the normolipidemic dogs after day 0 of oral administration of 5 mg/kg/day.; type: functional, Canis lupus familiaris; method in brief: as §2
Canis familiaris [32] = test: Inhibition of plasma total triglycerides in the normolipidemic dogs after day 4 of oral administration of 2.5 mg/kg/day; type: functional, Canis lupus familiaris
Rattus norvegicus [33] = organism: Rattus norvegicus; test: Hepatic triglyceride content in Normolipidemic rat liver after washout.; type: functional; method in brief: as §1
Canis familiaris [34] = test: Inhibition of plasma total cholesterol in the normolipidemic dogs after day 2 of oral administration of 2.5 mg/kg/day.; type: functional, Canis lupus familiaris; method in brief: as §2
Rattus norvegicus [35] = test: Inhibition of plasma triglycerides in normolipidemic rats after 6 hr of 50 mg/kg oral dosing; type: functional; method in brief: as §3
Canis familiaris [36] = test: Inhibition of plasma total cholesterol in the normolipidemic dogs after day 4 of oral administration of 5 mg/kg/day; type: functional, Canis lupus familiaris; method in brief: as §2
Rattus norvegicus [37] = test: Inhibition of plasma triglycerides in normolipidemic rats after 24 hr of 10 mg/kg oral dosing; no significant change; type: functional, organism-based; parameters: dose 10 mg/kg; method in brief: as §3
Canis familiaris [38] = test: Inhibition of plasma total triglycerides in the normolipidemic dogs after day 4 of oral administration of 1 mg/kg/day.; type: functional, Canis lupus familiaris
Canis familiaris [39] = test: Inhibition of plasma total triglycerides in the normolipidemic dogs after day 0 of oral administration of 2.5 mg/kg/day.; type: functional, Canis lupus familiaris; method in brief: as §2
Rattus norvegicus [40] = organism: Rattus norvegicus; test: Hepatic cholesterol content in Normolipidemic rat liver after treatment.; type: functional; method in brief: as §1
Canis familiaris [41] = test: Inhibition of plasma total triglycerides in the normolipidemic dogs after day 3 of oral administration of 1 mg/kg/day.; type: functional, Canis lupus familiaris
Canis familiaris [42] = test: Inhibition of plasma total triglycerides in the normolipidemic dogs after day 2 of oral administration of 5 mg/kg/day.; type: functional, Canis lupus familiaris; method in brief: as §2
Rattus norvegicus [43] = test: Inhibition of total cholesterol in normolipidemic rats after 6 hr of 50 mg/kg oral dosing; type: functional; conditions: 50 mg/kg; method in brief: as §3
Rattus norvegicus [44] = test: Hepatic cholesterol content in Normolipidemic rat liver for 0.5 mg/kg of dose of the compound; type: functional; method in brief: as §1
Canis familiaris [45] = test: Inhibition of plasma total cholesterol in the normolipidemic dogs after day 4 of oral administration of 1 mg/kg/day; type: functional, Canis lupus familiaris; method in brief: as §2
Rattus norvegicus [46] = test: Inhibition of total cholesterol in normolipidemic rats after 2 hr of 50 mg/kg oral dosing; type: functional; conditions: 50 mg/kg; method in brief: as §3
Canis familiaris [47] = test: Inhibition of plasma total triglycerides in the normolipidemic dogs after day 3 of oral administration of 5 mg/kg/day.; type: functional, Canis lupus familiaris
Canis familiaris [48] = test: Inhibition of plasma total cholesterol in the normolipidemic dogs after day 0 of oral administration of 5 mg/kg/day.; type: functional, Canis lupus familiaris; method in brief: as §2

COC(=O)N[C@H]1Cc2ccc(NC(=O)c3cccc(C)c3-c3ccc(C(F)(F)F)cc3)cc2C1
Total liver weight (Rattus norvegicus [1]): 9.79 g
Total liver weight (Rattus norvegicus [2]): 9.13 g
Lipid level (Canis familiaris [3]): <68 mg/dL
Lipid level (Canis familiaris [4]): 101 mg/dL
Hepatic triglyceride (Rattus norvegicus [5]): <13.6 mg/g
Hepatic cholesterol (Rattus norvegicus [6]): 1.12 mg/g
Lipid level (Canis familiaris [7]): 110 mg/dL
Reduction (Rattus norvegicus [8]): 78%
Reduction (Rattus norvegicus [9]): 63%
Hepatic triglyceride (Rattus norvegicus [10]): 17.7 mg/g
Lipid level (Canis familiaris [11]): 42 mg/dL
Total liver weight (Rattus norvegicus [12]): 9.6 g
Lipid level (Canis familiaris [13]): <76 mg/dL
IC50 [14]: 70 nM
Lipid level (Canis familiaris [15]): <12 mg/dL
Lipid level (Canis familiaris [16]): <25 mg/dL
Lipid level (Canis familiaris [17]): 46 mg/dL
Lipid level (Canis familiaris [18]): <87 mg/dL
Hepatic triglyceride (Rattus norvegicus [19]): 8.16 mg/g
Reduction (Rattus norvegicus [20]): 68%
Reduction (Rattus norvegicus [21]): 84%
Reduction (Rattus norvegicus [22]): 59%
Lipid level (Canis familiaris [23]): <32 mg/dL
Hepatic triglyceride (Rattus norvegicus [24]): 4.61 mg/g
Hepatic cholesterol (Rattus norvegicus [25]): 2.01 mg/g
Lipid level (Canis familiaris [26]): 113 mg/dL
Reduction (Rattus norvegicus [27]): 81%
Lipid level (Canis familiaris [28]): <57 mg/dL
Hepatic cholesterol (Rattus norvegicus [29]): 3.09 mg/g
Lipid level (Canis familiaris [30]): 103 mg/dL
Lipid level (Canis familiaris [31]): 48 mg/dL
Lipid level (Canis familiaris [32]): <23 mg/dL
Hepatic triglyceride (Rattus norvegicus [33]): 2.38 mg/g
Lipid level (Canis familiaris [34]): <90 mg/dL
Reduction (Rattus norvegicus [35]): 71%
Lipid level (Canis familiaris [36]): <54 mg/dL
NS (Rattus norvegicus [37]): no significant change
Lipid level (Canis familiaris [38]): 45 mg/dL
Lipid level (Canis familiaris [39]): 59 mg/dL
Hepatic cholesterol (Rattus norvegicus [40]): <2.76 mg/g
Lipid level (Canis familiaris [41]): 48 mg/dL
Lipid level (Canis familiaris [42]): <22 mg/dL
Reduction (Rattus norvegicus [43]): 52% and 58% and 47%
Hepatic cholesterol (Rattus norvegicus [44]): 1.4 mg/g
Lipid level (Canis familiaris [45]): <89 mg/dL
Reduction (Rattus norvegicus [46]): 33% and 41% and 30%
Lipid level (Canis familiaris [47]): <16 mg/dL
Lipid level (Canis familiaris [48]): 124 mg/dL

Source: ChEMBL document CHEMBL1134325, “Diaminoindanes as microsomal triglyceride transfer protein inhibitors” (J Med Chem, 2001)
